D1 allo mod – D1 CRE-luciferase signal change, two-sided – cell-based, HEK293 D1, dopamine EC30, D1 allosteric modulator project, primary screen | dopamine EC30 potentiation; actives deviate in either direction | B-score at 10 µM | 58,000 tested, 5.9% active | AID 641, 2007;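 active = luminescence count or its row- and column-corrected plate score outside the 99.7% band of the plate's sample wells, on either side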
Target sequence (P21728 whole entry, looked up): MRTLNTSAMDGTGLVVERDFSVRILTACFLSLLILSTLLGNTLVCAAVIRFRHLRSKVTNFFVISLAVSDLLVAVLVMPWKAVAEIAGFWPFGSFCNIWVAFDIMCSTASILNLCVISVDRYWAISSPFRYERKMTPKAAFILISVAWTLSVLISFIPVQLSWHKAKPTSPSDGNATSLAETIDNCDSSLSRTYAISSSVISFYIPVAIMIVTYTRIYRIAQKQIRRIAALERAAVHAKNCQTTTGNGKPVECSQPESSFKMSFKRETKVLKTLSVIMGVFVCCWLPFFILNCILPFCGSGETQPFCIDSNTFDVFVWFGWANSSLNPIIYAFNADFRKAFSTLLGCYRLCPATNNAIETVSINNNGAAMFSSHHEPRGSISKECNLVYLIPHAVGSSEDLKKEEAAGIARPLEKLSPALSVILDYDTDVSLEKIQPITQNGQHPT
Htt clearance – clearance of mutant huntingtin inclusions, primary screen, imaging, HeLa Exon1htt(103Q)mCFP, confocal imaging. AID 853, 2007. aggregate imaging; zero = plate's median compound well. 47,000 tested, 0.42% active. inhibition, % at 1.5 µM;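 active = inhibition of aggregate fluorescence above about 70%, also judged a hit by eye on the cell image, limit read from the data, passing the limit was not always enough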;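 note: cells exposed to compound for three days before fixation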
M1 ag – M1 muscarinic receptor agonists, primary screen, CHO-M1 cells, Fluo-4 calcium, agonist mode. AID 626, 2007. Muscarinic acetylcholine receptor M1. 64,000 tested, 3% active. B-score at 10 µM. Fluo-4 calcium fluorescence; hits give high values;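 active = fluorescence rise, raw or as B-score row- and column-corrected plate score, outside the 99.7% band of its plate's samples, either direction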
AP complement – alternative complement pathway inhibitors, primary screen, biochemical, ELISA, human serum, orthogonally pooled compounds | LPS-coated ELISA, C3 deposition; tested in compound mixtures | inhibition, % at 5 µM | 62,000 tested, 0.08% active | AID 1235, 2008;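 active = inhibition above 30% in each of the two pooled mixtures holding the compound, so the lower value exceeds 30%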;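 note: 0% = serum in Mg-EGTA without compound and 100% = EDTA serum blank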
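Medium: diluted human serum in Mg2+-EGTA GVB++. Assay system: human serum complement alternative pathway, C3 deposition onto LPS. Also added: Plate-bound LPS. Technique: Anti-C3 ELISA, OD 450 nm. Measure: percent inhibition. Incubation: 1 h at 37 °C. Dosing: 5 µM each compound, pools of ten, 50 µM per pool.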
M1 antag – antagonists of rat M1 muscarinic receptor; Muscarinic acetylcholine receptor M1 (Rattus norvegicus), P08482; 64,000 tested, 3.4% active; B-score at 10 µM; CHO-M1 cells, Fluo-4 calcium, ACh EC80 antagonist mode; hits give low values;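 active = calcium fluorescence response, raw or row-and-column corrected B-score, differing from the plate sample mean either way at a set confidence level, mostly lower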
M1 antag confirm – rat M1 muscarinic receptor antagonists, confirmation, CHO cells, Fluo-4 calcium, duplicate. calcium response (max-min fluorescence) at 10 µM. 1,700 tested, 43% active. shares compounds with M1 antag. ACh EC80 antagonism; hits give low values;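 active = calcium response below the same-plate mean of wells given acetylcholine alone at its 80%-effect dose, minus 3 SD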;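 note: raw fluorescence intensity difference in arbitrary instrument units and not normalized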
mGluR4 antag – human mGluR4 response to M1 antagonist hits, M1 allosteric modulator project, cell-based, antagonist mode, secondary assay 1; shares compounds with M1 antag; CHO-mGluR4 calcium flux, Fluo-4 fluorescence, glutamate EC80; hits give low values; fluorescence response (max-min) at 10 µM; 1,700 tested, 0.9% active;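 active = fluorescence response below the plate's average for near-maximal glutamate wells, less 3 SD of those wells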;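 note: raw unnormalized fluorescence span taken in the window right after glutamate addition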
An asterisk follows results filed as active; . = not tested or not shown. Sampled rows, rich in hits. Any-hit rate of the full collection: about 9%.

SMILES	D1 allo mod	Htt clearance	M1 ag	AP complement	M1 antag	M1 antag confirm	mGluR4 antag
CC1CCN(c2c(NCc3ccc(C(=O)N4c5ccccc5CC4C)cc3)c(=O)c2=O)CC1 (centres undefined)	-0.37	-97	-0.82	5	0.47	.	.
CN(C1CCCCC1)S(=O)(=O)c1ccc(S(=O)(=O)N2CCCC2)cc1	-0.53	.	0.3	8	-3.3*	327*	236
COc1cc(C(=S)N2CCCC2)cc(Cl)c1O	.	.	-0.011	14	-2*	685	246
N=c1c(S(=O)(=O)c2ccccc2)cc2c(=O)n3ccccc3nc2n1CCN1CCOCC1	-0.076	.	-0.13	13	0.52	.	.
Cc1cc(C)n2nc(SC3CCCCN(C(=O)c4ccc(F)cc4)C3=O)nc2n1 (centres undefined)	0.15	42	-0.27	6	-0.82	.	.
C1CCN=C(Nc2nc3c(s2)CCCC3)CC1	-1.1	3	0.86	5	-6.4*	468*	207
O=C1Nc2ccccc2C12OC1CCCCC1O2 (centres undefined)	-0.01	.	0.059	8	-0.022	.	.
CCN1CCN(C(c2cccs2)C(C)NC(=O)c2cccnc2)CC1 (centres undefined)	-4.4*	.	-0.086	9	-1.4*	578*	239
Cc1oc(CC(C)C)cc1C(=O)Nc1cccc2ccccc12	.	-14	.	.	.	.	.
Cc1ccc(-c2cc(-c3ccc(Cl)cc3)c(C#N)c(N)n2)o1	4.1	.	-0.0047	10	2.4e-06	.	.
Cc1cc(Cl)ccc1OCCCC(=O)NC1CCN(C)CC1	-2	.	-0.77	29	-2.9*	479*	211
Cn1ccnc1C(O)(c1nnc(-c2ccccc2)o1)C(F)(F)F (centres undefined)	0.42	43	-0.27	13	0.17	.	.
Cn1c(-c2ccc(F)cc2)cnc1SCC(=O)N1CCCCC1	-4.3*	-5	0.0046	4	-2.2*	430	222
CS(=O)(=O)N(CC(=O)N1CCCCC1)c1sc2c(c1C#N)CCCC2	1	-21	-0.24	-5	0.56	.	.
CN(C)CCCOC(=O)Cc1ccc(Cl)cc1	-0.19	-8	0.046	9	-2.3*	463	198
O=c1c2ccccc2nnn1CSc1nnc(-c2cccc(S(=O)(=O)N3CCCCC3)c2)o1	2.8	-12	1.7	11	-4.2*	366*	238
CCn1c(=O)c(C(=O)Nc2cccnc2)c(O)c2ccccc21	0.84	.	-0.048	5	-0.2	.	.
Cn1c(CCN2CCOCC2)nc2cc(NC(=O)COc3ccccc3)ccc21	-0.75	15	-0.2	-9	-3.7*	581	174
O=c1[nH]c2cc3c(cc2cc1CN(CC1CCCO1)S(=O)(=O)c1ccc(Cl)cc1)OCCO3 (centres undefined)	.	.	0.013	10	-4.2*	614	269
CSc1nc2ccc(S(=O)(=O)N3CCOCC3)cc2s1	0.22	.	-0.48	9	-4.7*	298*	167
Nc1nc(SCc2ccccc2Cl)ns1	.	38	.	.	.	.	.
Cn1c(-c2cccc(Br)c2)cnc1NCc1cccnc1	-1.3	-19	-0.023	22	-6.9*	40*	166
S=c1[nH]nc(-c2ccc(Br)cc2)n1Cc1ccco1	-1.2	72*	-0.094	5	-10*	326*	227
CCOC(=O)N1CCN(C(=O)c2ccc(CN(c3ccccc3)S(C)(=O)=O)cc2)CC1	0.24	40	-0.27	15	0.3	.	.
CC(C)N(C(=O)C(=O)c1cccn1-c1ccccc1C#N)C(C)C	.	-29	.	.	.	.	.
CC(OC(=O)C1CCN(S(=O)(=O)c2ccccc2)CC1)C(=O)Nc1ncc(Cl)cc1Cl (centres undefined)	-0.51	4	-1.7	19	-1.3*	668	250

Bioassay records (PubChem BioAssay)
